# Results from PubChem BioAssay AID504383 (The Scripps Research Institute Molecular Screening Center, 2011).
# Out of some 2,500 compounds screened, about 1,200 (48%) were called active. So high a share suggests a set chosen from earlier hits. Some of the results follow. Unmarked numbers belong to inactive results.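 The calls were made as follows: active = mean activation above the low control average plus 3 SD, as set in the primary screen (cut at about 12% in these data); inactive = the rest.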
# Target: Troponin I, cardiac muscle (Homo sapiens) + Troponin T, cardiac muscle (Homo sapiens) + Troponin C, slow skeletal and cardiac muscles (Homo sapiens) (UniProt P19429+P45379+P63316)
# Experiment: calcium sensitizers of cardiac thin filaments – biochemical, IANBD-TnC fluorescence, triplicate, confirmation (AID 504383);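 also: 0% = DMSO at 0.472 mM calcium and 100% = DMSO at 2.9 mM calcium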
# Settings: IANBD-labeled cardiac RTF, Ca2+ sensitivity fluorescence; at 7.2 µM; stronger effect = higher value; scaled from EC20 to saturating calcium; tested at EC20 calcium, 0.472 mM
# In short: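 Assay system: labelled regulated thin filaments / Timing: 15 min at 25 °C / Detection: fluorescence intensity of labelled filaments / Measure: fluorescence gain scaled between EC20 and EC100 calcium controls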
row,Structure (SMILES),activation
1,O=C(NCCNC(=O)c1cccs1)c1ccco1,40.3% (active)
2,CC(=O)c1cc(NC(=O)c2ccccc2)c(=O)oc1/C=C/N(C)C,11.2%
3,O=C(COC(=O)C1CCC1)NCc1ccccc1,286% (active)
4,O=C(c1cccs1)N1CCN=C1SCc1cccc(F)c1,0.56%
5,CCOc1ccccc1N1CCN(CC(=O)N(CC(C)C)c2c(N)n(CC(C)C)c(=O)[nH]c2=O)CC1,35.3% (active)
6,COc1ccc(NC(=O)CSc2ccc3c4c(cccc24)C(=O)c2ccccc2-3)cc1,19.2% (active)
7,COc1cc(C(=O)NCc2nnc(SCC(=O)Nc3ccc4c(c3)OCO4)o2)cc(OC)c1OC,165% (active)
8,O=C1c2cccc3c(N4CCCCC4)ccc(c23)C(=O)N1c1cccc(O)c1,33.3% (active)
9,COc1ccc(CCNC(=O)COC(=O)c2cc(=O)[nH]c3ccccc23)cc1,93% (active)
10,CN(C)C=Nc1c(Br)cc(Br)c2nonc12,31.3% (active)
11,CN1CCN(CCNC(=O)Nc2ccc(Cl)cc2)CC1,13.4% (active)
12,O=[N+]([O-])c1ccc(NN=Cc2cccc3ccccc23)nc1,31.4% (active)
13,CC1CC(C)CN(C(=O)Cn2c(-c3nonc3N)nc3ccccc32)C1 (stereo not drawn),4.8%
14,Cc1ccc(NC(=O)C(OC(=O)c2ccc(F)cc2)c2ccccc2)cc1Cl (stereo not drawn),8.32%
15,O=C(c1ccccc1)N1CCN(CC#CC2(O)CCCCC2)CC1,8.87%
16,CCOC(=O)C1=C(C)NC(C)=C(C(=O)OCC)C1c1ccco1,8.22%
17,COC(=O)c1ccc(OC)c(OC2CCCC2)c1,6.45%
18,COc1ccc(/C=C/C(=O)NC(=S)Nc2ccc(C(=O)O)cc2)cc1,55.3% (active)
19,COc1ccc(N2C(=O)[C@@H]3[C@H](C2=O)[C@H](C(C)=O)N2c4ccccc4C=C[C@@H]32)cc1,9.39%
20,COc1ccc(C(=O)c2ccsc2N)cc1,22% (active)
21,COc1cc2c3nnc(-c4ccc(F)cc4)c-3cn(Cc3ccc(C)cc3)c2cc1OC,3.15%
22,CCOC(=O)c1c(-c2ccccc2Cl)csc1NC(=O)c1cc(S(=O)(=O)N2CCOCC2)ccc1C,12.7% (active)
23,CCOc1cc(C2C3=C(CCCC3=O)N(C)C3=C2C(=O)CCC3)cc(Cl)c1O,6.5%
24,CCOC(=O)CC1=NS(=O)(=O)c2ccccc2N1,9.51%

row,Structure (SMILES),activation
1,CCC1SC(=Nc2cccc(C)c2)NC1=O (stereo not drawn),143% (active)
2,COc1ccc(-n2nc3c(N4CCC(C(=O)NCc5ccco5)CC4)nnc(C)c3c2C)cc1,4.51%
3,Cc1ccc(C2C(C(=O)c3cccs3)=C(O)C(=O)N2c2nnc(C)s2)cc1 (stereo not drawn),52.5% (active)
4,COc1ccc(C(=O)c2sc3nc(C)cc(-c4cccs4)c3c2N)cc1,24.7% (active)
5,COc1ccc(-c2noc(CCC(=O)NCCc3ccccc3)n2)cc1,10.9%
6,COc1cc(OC)cc(-c2c(-c3cccs3)c3cc(-c4ccc(SC)cc4)ccc3n2C)c1,25.8% (active)
7,CCC(C)NC(=O)C1CC(=O)N(CCc2ccc(F)cc2)C1 (stereo not drawn),331% (active)
8,CC(=O)NC(CCS(C)(=O)=O)C(=O)Nc1cc(C)on1 (stereo not drawn),15.8% (active)
9,CCS(=O)(=O)N1Cc2ccccc2CC1C(=O)Nc1ccc(OC)cc1OC (stereo not drawn),6.84%
10,Cc1cccc(N2C(=O)c3cccc4c(N(C)CCO)ccc(c34)C2=O)c1,6.7%
11,Cc1cc(NC(=O)CN2C(=O)[C@@H]3[C@H](C2=O)[C@@H]2C[C@H]3C(Br)C2Br)no1 (stereo partly drawn),40% (active)
12,O=C(c1cnc2ccccc2n1)N1CCN(c2ccc(C(F)(F)F)cn2)CC1,32.8% (active)
13,O=C(CC1C(=O)N(c2ccc(Cl)cc2)C(=S)N1CCc1ccncc1)Nc1ccc(F)cc1 (stereo not drawn),3.64%
14,Oc1ccccc1C=NN=Cc1c(O)ccc2ccccc12,6.43%
15,Cc1ccc(C2NC(=O)c3c(sc4c3CCN(C)C4)N2)s1 (stereo not drawn),5.94%
16,Cc1cc2c(cc1S(=O)(=O)CCC(=O)NCCc1ccccc1)OCC(=O)N2,32.7% (active)
17,COc1ccc(Cc2n[nH]c(=O)c3ccccc23)cc1OC,5.9%
18,NC(=O)CC(NC(=O)c1ccc(Br)cc1)c1ccc(N2CCN(c3ccc(F)cc3)CC2)c([N+](=O)[O-])c1 (stereo not drawn),42.4% (active)
19,CCC/C(C#Cc1ccc(N(C)C)cc1)=C1/c2ccccc2C(=O)N1c1ccccc1,94.7% (active)
20,CCOc1ccccc1-c1c2cc(O)c(=O)cc-2oc2cc(O)c(O)cc12,8.3%
21,CC1(C)CC(=O)C=C(NCc2ccc(Cl)c(Cl)c2)C1,3.4%
22,O=C(CSc1nc2ccccc2s1)NNC(=S)Nc1ccccc1,482% (active)
23,COC(=O)N/N=C/c1cccnc1,2.85%
24,CCCN(CCC)CC(O)Cn1cc(/C=C/C(=O)c2cccs2)c2ccccc21 (stereo not drawn),11.6%
